This note sets out measurements from ChEMBL document CHEMBL4673255, “Acylated 1H-1,2,4-Triazol-5-amines Targeting Human Coagulation Factor XIIa and Thrombin: Conventional and Microscale Synthesis, Anticoagulant Properties, and Mechanism of Action” (J Med Chem, 2020).

Data set [1] addresses T1, Coagulation factor XII (Homo sapiens) (UniProt P00748).
T1 sequence (whole entry): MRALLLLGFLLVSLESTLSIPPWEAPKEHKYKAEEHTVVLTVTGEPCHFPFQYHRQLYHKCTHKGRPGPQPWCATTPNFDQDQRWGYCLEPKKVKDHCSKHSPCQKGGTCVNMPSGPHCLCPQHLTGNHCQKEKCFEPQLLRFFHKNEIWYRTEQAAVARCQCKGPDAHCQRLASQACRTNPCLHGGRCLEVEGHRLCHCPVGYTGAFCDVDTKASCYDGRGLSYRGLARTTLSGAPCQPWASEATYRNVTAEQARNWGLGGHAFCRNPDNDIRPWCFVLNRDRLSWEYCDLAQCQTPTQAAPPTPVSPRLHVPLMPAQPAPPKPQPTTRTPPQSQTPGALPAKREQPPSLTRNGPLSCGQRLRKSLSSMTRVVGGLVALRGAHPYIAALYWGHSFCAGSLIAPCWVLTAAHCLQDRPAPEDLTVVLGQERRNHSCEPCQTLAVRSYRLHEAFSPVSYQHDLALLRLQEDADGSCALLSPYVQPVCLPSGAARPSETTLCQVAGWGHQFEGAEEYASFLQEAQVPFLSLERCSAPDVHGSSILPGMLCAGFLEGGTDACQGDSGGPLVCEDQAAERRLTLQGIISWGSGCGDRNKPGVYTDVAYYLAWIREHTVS
Briefly: Binding affinity to human plasma coagulation factor XIIA assessed as compound-adduct formation at molar ratio of 1:20 preincubated for 4 mins followed by desalination and measured after 120 mins by SEC/ESI-TOF mass spectra analysis. In kind it is cell-free. The gist of the method:
(§1)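 β-FXIIa incubated with inhibitor at a 1:20 molar ratio, then size-exclusion chromatography coupled to ESI-MS to measure the mass of enzyme–inhibitor complexes. Further runs checked complex stability to probe reversibility.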
A general note: In gel filtration, larger molecules generally elute earlier.

Data set [2] concerns the target T1, Coagulation factor XII (Homo sapiens). Briefly: Binding affinity to human plasma coagulation factor XIIA assessed as compound-adduct formation at molar ratio of 1:20 preincubated for 4 mins followed by desalination and measured after 5 mins by SEC/ESI-TOF mass spectra analysis. In kind it is cell-free. Put shortly: as §1
For data set [3] the target is unchanged. Briefly: Binding affinity to human plasma coagulation factor XIIA assessed as compound-adduct formation by measuring change in molecular mass at molar ratio of 1:20 measured after 4 mins by SEC/ESI-TOF mass spectra analysis. In kind it is cell-free. The gist of the method:
as §1

For data set [4], the system named is Plasma. Briefly: Anticoagulant activity in human platelet-rich plasma assessed as reduction in TF-induced thrombin generation by measuring half life of clotting time at 100 uM preincubated for 15 mins followed by TF addition by Z-Gly-Gly-Arg-AMC substrate based calibrated automated thrombography (Rvb= 3 +/- 0.5 min). In kind it is functional, cell-free. Put shortly:
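Tissue-factor-triggered homogeneous thrombin generation followed by fluorogenic substrate cleavage. Read-outs: clotting time (T1/2), peak amplitude (Amax, AU/L), time to peak (Tmax) and ETP (AU·min/L). DMSO and buffer served as controls. n = 3, mean ± SD.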

Data set [5] relates to Plasma. Briefly: Antiplatelet activity in human platelet-rich plasma assessed as inhibition of TRAP6 induced platelet activation by measuring reduction in ATP release at 1 uM preincubated for 20 mins followed by TRAP6 addition and measured after 10 mins by luciferin-based luminescence assay. In kind it is functional, cell-free. The settings on record: time 30.0 min. The gist of the method:
(§2)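 Platelet activation measured as dense-granule ATP release by firefly luciferase bioluminescence. Compound-treated platelets were activated with MDA-MB-231 cells, thrombin or TRAP-6. TRAP-6-induced signal was set as 100%. Triplicate, mean ± SD.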

The subject of data set [6] is Plasma. Briefly: Antiplatelet activity in human platelet-rich plasma assessed as inhibition of thrombin induced platelet activation by measuring reduction in ATP release preincubated for 20 mins followed by thrombin addition and measured after 10 mins by luciferin-based luminescence assay. Format: functional, cell-free. The conditions noted are these: time 30.0 min. Put shortly:
as §2

The subject of data set [7] is Plasma. Briefly: Antiplatelet activity in human platelet-rich plasma assessed as inhibition of MDA-MB-231 induced platelet activation by measuring reduction in ATP release preincubated for 20 mins followed by tumor cell addition and measured after 30 mins by luciferin-based luminescence assay. In kind it is functional, cell-free. The settings on record: time 50.0 min. The gist of the method: as §2

Data set [8] concerns Plasma. Briefly: Antiplatelet activity in […] assessed as inhibition of thrombin-induced platelet aggregation at 1 to 10 uM by light transmission aggregometry. Format: functional. The conditions noted are these: Homo sapiens, dose 1-10 µM.
Data set [9] deals with Plasma. Briefly: Antiplatelet activity in […] assessed as inhibition of MDA-MB-231-induced platelet aggregation at 1 uM by light transmission aggregometry. The conditions noted are these: Homo sapiens. Format: functional.
In data set [10] the test system is Plasma. Briefly: Antiplatelet activity in […] assessed as inhibition of MDA-MB-231-induced platelet aggregation by light transmission aggregometry. The conditions noted are these: Homo sapiens, dose 0.1-10 µM. Format: functional.
The target of data set [11] is T2, Coagulation factor X (Homo sapiens, UniProt P00742). Briefly: Inhibition of human coagulation factor Xa using Boc-Ile-Glu-Gly-Arg-AMC as fluorogenic substrate at 5 uM measured at 1 min interval for 1 hr by fluorometric assay relative to control.
T2 sequence (P00742 41-179 limits assumed): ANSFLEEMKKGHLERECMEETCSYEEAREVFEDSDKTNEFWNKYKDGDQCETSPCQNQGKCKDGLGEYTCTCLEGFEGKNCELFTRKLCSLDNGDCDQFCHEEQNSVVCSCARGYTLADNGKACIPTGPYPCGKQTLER
T2 sequence (P00742 235-488 limits assumed): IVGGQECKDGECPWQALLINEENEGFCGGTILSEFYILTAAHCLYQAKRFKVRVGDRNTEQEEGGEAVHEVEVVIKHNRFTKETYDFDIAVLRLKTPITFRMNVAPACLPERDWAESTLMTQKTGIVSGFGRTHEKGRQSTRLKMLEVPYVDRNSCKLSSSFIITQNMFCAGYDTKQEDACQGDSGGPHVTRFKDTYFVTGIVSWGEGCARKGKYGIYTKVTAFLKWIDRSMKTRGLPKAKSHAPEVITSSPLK
For data set [12], the target named is Urokinase-type plasminogen activator (Homo sapiens, UniProt P00749). Briefly: Inhibition of human uPA using Tos-Gly-Pro-Arg-AMC as fluorogenic substrate measured at 1 min interval for 1 hr by fluorometric assay.
For the next data set, the target named is Plasminogen (Homo sapiens, UniProt P00747). Briefly: Inhibition of human plasmin using Mes-dArg-Phe-Arg-AMC as fluorogenic substrate measured at 1 min interval for 1 hr by fluorometric assay.
Chain of Plasminogen (P00747 97-580 limits assumed): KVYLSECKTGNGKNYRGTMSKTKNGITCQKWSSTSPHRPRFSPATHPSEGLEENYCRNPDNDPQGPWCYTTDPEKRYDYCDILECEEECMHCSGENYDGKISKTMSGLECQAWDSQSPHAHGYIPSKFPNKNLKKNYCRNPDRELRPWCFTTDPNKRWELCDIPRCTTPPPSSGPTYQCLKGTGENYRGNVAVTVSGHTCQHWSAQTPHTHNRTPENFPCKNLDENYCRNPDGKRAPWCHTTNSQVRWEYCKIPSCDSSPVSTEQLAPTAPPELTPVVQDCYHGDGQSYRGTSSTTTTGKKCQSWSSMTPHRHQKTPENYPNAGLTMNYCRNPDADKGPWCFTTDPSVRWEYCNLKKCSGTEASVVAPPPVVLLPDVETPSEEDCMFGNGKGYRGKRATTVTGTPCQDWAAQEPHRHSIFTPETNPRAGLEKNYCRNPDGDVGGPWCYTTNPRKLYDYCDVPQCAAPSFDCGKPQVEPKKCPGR
Chain of Plasminogen (P00747 581-810 limits assumed): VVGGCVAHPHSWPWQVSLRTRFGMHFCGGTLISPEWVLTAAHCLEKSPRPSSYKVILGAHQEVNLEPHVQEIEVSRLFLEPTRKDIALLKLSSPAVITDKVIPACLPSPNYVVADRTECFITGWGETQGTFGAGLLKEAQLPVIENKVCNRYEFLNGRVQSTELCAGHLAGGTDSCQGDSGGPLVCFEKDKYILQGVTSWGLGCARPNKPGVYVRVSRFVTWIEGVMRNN
Data set [13] concerns the target T3, Prothrombin (Homo sapiens, UniProt P00734). Briefly: Inhibition of human coagulation factor thrombin using Boc-Val-Pro-Arg-AMC as fluorogenic substrate at 100 nM measured at 1 min interval for 1 hr by fluorometric assay relative to control. The gist of the method:
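Screening of crude microscale amide-coupling products. Conversion was measured by 1H NMR and product content normalised to 76 µmol/L in DMSO, then tested at 1 µM and 100 nM in the fluorogenic FXIIa or thrombin assay. A 0-conversion reaction served as blank. Percent inhibition is from triplicates.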

Another data set has as its system Blood. Briefly: Effect on blood coagulation in human blood assessed as increase in prothrombin time at 300 uM incubated for 3 mins followed by CaCl2 addition by PT reagent based assay relative to control. Format: ADME, tissue-based. The settings on record: 0.05 h. Put shortly: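 Clotting was started with PT reagent already containing CaCl2, prewarmed to 37 °C, and clotting time was recorded. Increase is given relative to DMSO; at least triplicate, mean ± SD.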

In data set [14] the target is T3, Prothrombin. Briefly: Inhibition of human coagulation factor alpha-thrombin using Boc-Val-Pro-Arg-AMC as fluorogenic substrate measured at 1 min interval for 1 hr by fluorometric assay.
The next data set concerns the target T4, Coagulation factor XII (Homo sapiens, UniProt P00748).
T4 sequence (P00748 whole entry): T1 sequence (whole entry)
Briefly: Inhibition of human coagulation factor XIIA using Boc-Gln-Gly-Arg-AMC as fluorogenic substrate measured at 1 min interval for 1 hr by fluorometric assay.

In data set [15] the test system is Plasma. Briefly: Antiplatelet activity in […] assessed as inhibition of MDA-MB-231-induced platelet aggregation at 0.1 to 10 uM by light transmission aggregometry. In kind it is functional. The settings on record: Homo sapiens, dose 0.1-10 µM.
A further data set is filed under the species Homo sapiens. Briefly: Selectivity index, ratio of IC50 for inhibition of human coagulation factor alpha-thrombin using Boc-Val-Pro-Arg-AMC as fluorogenic substrate to IC50 for inhibition of human coagulation factor XIIA using Boc-Gln-Gly-Arg-AMC as fluorogenic substrate incubated for 1 hr by fluorometric assay.
The target in data set [16] is T2, Coagulation factor X. Briefly: Inhibition of human coagulation factor Xa using Boc-Ile-Glu-Gly-Arg-AMC as fluorogenic substrate measured at 1 min interval for 1 hr by fluorometric assay.

Calls of active or inactive are those of the source. No cut-off for these calls is given here.

A word on the inhibition: it is the share of the control response that was lost under treatment. The IC50 is the concentration needed to halve the response being measured. A lower IC50 goes with greater potency in that assay. As for `Nc1nc(-c2ccccn2)nn1C(=O)c1ccc2ccccc2c1`, the outcome in data set [1] and in data set [2] was inactive. Also, the Activity in data set [3] came out at 154 Da; in the data set with Blood, 575%. Moreover, the T1/2 with Plasma [4] is 2.3 min. In the data set with Plasma [5], the inhibition entry was “inactive”. In addition, the inhibition entry is “Dose-dependent effect” in the data set with Plasma [6]; “Dose-dependent effect” in the data set with Plasma [7]; “Dose-dependent effect” with Plasma [10]; 48% against Coagulation factor X [11]; 55% at Prothrombin [13]. In addition, the inhibition entry with Plasma [8] and in the data set with Plasma [9] was “Active” each time. Moreover, the IC50 in data set [12] is 6760 nM; against Plasminogen, more than 5000 nM; at Prothrombin [14] it was 27 nM; on Coagulation factor XII it was 138 nM.
`Nc1nc(-c2ccccn2)nn1C(=O)c1cccc2ccccc12`: in the data set on Plasma [4], the T1/2 was found to be 2.7 min. For the same molecule, the inhibition result with Plasma [15] was “inactive”. In addition, in the data set filed under Homo sapiens, the Ratio IC50 stood at 13. Moreover, the IC50 in data set [12] is more than 5000 nM; at Plasminogen it was more than 5000 nM; against Coagulation factor X [16] it was more than 5000 nM; at Prothrombin [14], 375 nM; against Coagulation factor XII, 29 nM. For the same molecule, at Prothrombin [13], the inhibition was 13%. The Activity with Blood is 14%.
